According to ChEMBL document CHEMBL2069235, “Synthesis and biological evaluation of tyrosine modified analogues of the α4β7 integrin inhibitor biotin-R₈ERY” (Bioorg Med Chem, 2012):
Calls of active or inactive are those of the source. The rule behind the calls is not given here. *1 amine or outer side, *2 acyl side, *3 side chain or, on linkers, in order; H or OH if unused. Where a SMILES comes first, the peptide text is derived from it. [ ]: non-standard residue; d: D form. The star is where a group is joined. X7 = O=C([C@H](Cc1ccc(-c2cccc([N+](=O)[O-])c2)cc1)N[*:1])[*:2]; Phe(4-(2-MeO-Ph)) = COc1ccccc1-c1ccc(C[C@H](N)C(=O)O)cc1; X3 = COc1cccc(OC)c1-c1ccc(C[C@H](N[*:1])C(=O)[*:2])cc1; X6 = COc1ccc(-c2ccc(C[C@H](N[*:1])C(=O)[*:2])cc2)cc1OC; X5 = N#Cc1ccc(-c2ccc(C[C@H](N[*:1])C(=O)[*:2])cc2)cc1; Bip(4'-Me) = Cc1ccc(-c2ccc(C[C@H](N)C(=O)O)cc2)cc1; X4 = O=C([C@H](Cc1ccc(C2=CCCCC2)cc1)N[*:1])[*:2]; Biotin = O=C1N[C@H]2[C@H](CS[C@H]2CCCCC(=O)*)N1; X1 = O=C([C@H](Cc1ccc(C2CCCCC2)cc1)N[*:1])[*:2]

Legend:
Assay type in all cases: cell-based
[1] = target: T1, Integrin alpha-4/beta-7 (Mus musculus) (UniProt Q00651+P26011); experiment: Inhibition of alpha4beta7 assessed as inhibition of Mn(2+)-activated adhesion of mouse TK-1 T cells to mouse MAdCAM-1 at 100 uM incubated for 1 hr by cell adhesion assay
In short: (§1)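 TK-1 cells (mouse AKR/Cum α4β7+/α4β1− CD8 T lymphoma), grown at 37 °C in RPMI 1640 with 10% FCS and 0.05 mM β-mercaptoethanol, were washed and held 1 h at room temperature in HBSS/10 mM Hepes with peptide. They were then activated with 2 mM MnCl₂ and added at 10⁶ cells/well to glass slides coated with mouse MAdCAM-1-Fc (10 μg/ml, FBS-blocked). Adhesion ran 30 min.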

[2] = target: T1, Integrin alpha-4/beta-7 (Mus musculus); experiment: Inhibition of alpha4beta7 assessed as inhibition of Mn(2+)-activated adhesion of mouse TK-1 T cells to mouse MAdCAM-1 at 50 uM incubated for 1 hr by cell adhesion assay; in short: as §1
[3] = target: T1, Integrin alpha-4/beta-7 (Mus musculus); experiment: Inhibition of alpha4beta7 assessed as inhibition of Mn(2+)-activated adhesion of mouse TK-1 T cells to mouse MAdCAM-1 at 25 uM incubated for 1 hr by cell adhesion assay; in short: as §1
[4] = target: T1, Integrin alpha-4/beta-7 (Mus musculus); experiment: Inhibition of alpha4beta7 assessed as inhibition of Mn(2+)-activated adhesion of mouse TK-1 T cells to mouse MAdCAM-1 at <5 to 10 uM incubated for 1 hr by cell adhesion assay; in short: as §1

SMILES | inhibition [1] | inhibition [2] | inhibition [3] | inhibition [4]
N=C(N)NCCC[C@H](NC(=O)[C@H](CCCNC(=N)N)NC(=O)[C@H](CC(=O)O)NC(=O)[C@H](Cc1ccc(O)cc1)NC(=O)[C@@H](CCCNC(=N)N)NC(=O)[C@@H](CCCNC(=N)N)NC(=O)[C@@H](CCCNC(=N)N)NC(=O)[C@@H](CCCNC(=N)N)NC(=O)[C@@H](CCCNC(=N)N)NC(=O)[C@@H](CCCNC(=N)N)NC(=O)[C@@H](CCCNC(=N)N)NC(=O)[C@@H](CCCNC(=N)N)NC(=O)[C@@H](CCCNC(=N)N)NC(=O)CCCC[C@@H]1SC[C@@H]2NC(=O)N[C@@H]21)C(=O)N[C@@H](CCC(=O)O)C(=O)N[C@@H](Cc1ccc(O)cc1)C(=O)O | 71.3% | 66.4% | – | –
N=C(N)NCCC[C@H](NC(=O)CCCC[C@@H]1SC[C@@H]2NC(=O)N[C@@H]21)C(=O)N[C@@H](CCCNC(=N)N)C(=O)N[C@@H](CCCNC(=N)N)C(=O)N[C@@H](CCCNC(=N)N)C(=O)N[C@@H](CCCNC(=N)N)C(=O)N[C@@H](CCCNC(=N)N)C(=O)N[C@@H](CCCNC(=N)N)C(=O)N[C@@H](CCCNC(=N)N)C(=O)N[C@@H](CCC(=O)O)C(=O)N[C@@H](CCCNC(=N)N)C(=O)N[C@@H](Cc1ccc(O)cc1)C(=O)O (Biotin-RRRRRRRRERY-OH) | 18.2% | 8.73% | – | –
Cc1ccc(-c2ccc(C[C@H](NC(=O)[C@H](CCCNC(=N)N)NC(=O)[C@H](CCC(=O)O)NC(=O)[C@H](CCCNC(=N)N)NC(=O)[C@H](CCCNC(=N)N)NC(=O)[C@H](CCCNC(=N)N)NC(=O)[C@H](CCCNC(=N)N)NC(=O)[C@H](CCCNC(=N)N)NC(=O)[C@H](CCCNC(=N)N)NC(=O)[C@H](CCCNC(=N)N)NC(=O)[C@H](CCCNC(=N)N)NC(=O)CCCC[C@@H]3SC[C@@H]4NC(=O)N[C@@H]43)C(=O)O)cc2)cc1 (Biotin-RRRRRRRRER[Bip(4'-Me)]-OH) | 57.3% | 47.4% | – | –
COc1ccccc1-c1ccc(C[C@H](NC(=O)[C@H](CCCNC(=N)N)NC(=O)[C@H](CCC(=O)O)NC(=O)[C@H](CCCNC(=N)N)NC(=O)[C@H](CCCNC(=N)N)NC(=O)[C@H](CCCNC(=N)N)NC(=O)[C@H](CCCNC(=N)N)NC(=O)[C@H](CCCNC(=N)N)NC(=O)[C@H](CCCNC(=N)N)NC(=O)[C@H](CCCNC(=N)N)NC(=O)[C@H](CCCNC(=N)N)NC(=O)CCCC[C@@H]2SC[C@@H]3NC(=O)N[C@@H]32)C(=O)O)cc1 (Biotin-RRRRRRRRER[Phe(4-(2-MeO-Ph))]-OH) | 47.1% | 48.1% | – | –
N=C(N)NCCC[C@H](NC(=O)CCCC[C@@H]1SC[C@@H]2NC(=O)N[C@@H]21)C(=O)N[C@@H](CCCNC(=N)N)C(=O)N[C@@H](CCCNC(=N)N)C(=O)N[C@@H](CCCNC(=N)N)C(=O)N[C@@H](CCCNC(=N)N)C(=O)N[C@@H](CCCNC(=N)N)C(=O)N[C@@H](CCCNC(=N)N)C(=O)N[C@@H](CCCNC(=N)N)C(=O)N[C@@H](CCC(=O)O)C(=O)N[C@@H](CCCNC(=N)N)C(=O)N[C@@H](Cc1ccc(C2CCCCC2)cc1)C(=O)O (Biotin-RRRRRRRRER[X1]-OH) | 64.8% | 71.7% | Active | inactive
COc1cccc(OC)c1-c1ccc(C[C@H](NC(=O)[C@H](CCCNC(=N)N)NC(=O)[C@H](CCC(=O)O)NC(=O)[C@H](CCCNC(=N)N)NC(=O)[C@H](CCCNC(=N)N)NC(=O)[C@H](CCCNC(=N)N)NC(=O)[C@H](CCCNC(=N)N)NC(=O)[C@H](CCCNC(=N)N)NC(=O)[C@H](CCCNC(=N)N)NC(=O)[C@H](CCCNC(=N)N)NC(=O)[C@H](CCCNC(=N)N)NC(=O)CCCC[C@@H]2SC[C@@H]3NC(=O)N[C@@H]32)C(=O)O)cc1 (Biotin-RRRRRRRRER[X3]-OH) | 50.9% | 38.3% | – | –
N=C(N)NCCC[C@H](NC(=O)CCCC[C@@H]1SC[C@@H]2NC(=O)N[C@@H]21)C(=O)N[C@@H](CCCNC(=N)N)C(=O)N[C@@H](CCCNC(=N)N)C(=O)N[C@@H](CCCNC(=N)N)C(=O)N[C@@H](CCCNC(=N)N)C(=O)N[C@@H](CCCNC(=N)N)C(=O)N[C@@H](CCCNC(=N)N)C(=O)N[C@@H](CCCNC(=N)N)C(=O)N[C@@H](CCC(=O)O)C(=O)N[C@@H](CCCNC(=N)N)C(=O)N[C@@H](Cc1ccc(C2=CCCCC2)cc1)C(=O)O (Biotin-RRRRRRRRER[X4]-OH) | 59.1% | 49.7% | – | –
N#Cc1ccc(-c2ccc(C[C@H](NC(=O)[C@H](CCCNC(=N)N)NC(=O)[C@H](CCC(=O)O)NC(=O)[C@H](CCCNC(=N)N)NC(=O)[C@H](CCCNC(=N)N)NC(=O)[C@H](CCCNC(=N)N)NC(=O)[C@H](CCCNC(=N)N)NC(=O)[C@H](CCCNC(=N)N)NC(=O)[C@H](CCCNC(=N)N)NC(=O)[C@H](CCCNC(=N)N)NC(=O)[C@H](CCCNC(=N)N)NC(=O)CCCC[C@@H]3SC[C@@H]4NC(=O)N[C@@H]43)C(=O)O)cc2)cc1 (Biotin-RRRRRRRRER[X5]-OH) | 57% | 45% | – | –
COc1ccc(-c2ccc(C[C@H](NC(=O)[C@H](CCCNC(=N)N)NC(=O)[C@H](CCC(=O)O)NC(=O)[C@H](CCCNC(=N)N)NC(=O)[C@H](CCCNC(=N)N)NC(=O)[C@H](CCCNC(=N)N)NC(=O)[C@H](CCCNC(=N)N)NC(=O)[C@H](CCCNC(=N)N)NC(=O)[C@H](CCCNC(=N)N)NC(=O)[C@H](CCCNC(=N)N)NC(=O)[C@H](CCCNC(=N)N)NC(=O)CCCC[C@@H]3SC[C@@H]4NC(=O)N[C@@H]43)C(=O)O)cc2)cc1OC (Biotin-RRRRRRRRER[X6]-OH) | 50.1% | 37.9% | – | –
N=C(N)NCCC[C@H](NC(=O)CCCC[C@@H]1SC[C@@H]2NC(=O)N[C@@H]21)C(=O)N[C@@H](CCCNC(=N)N)C(=O)N[C@@H](CCCNC(=N)N)C(=O)N[C@@H](CCCNC(=N)N)C(=O)N[C@@H](CCCNC(=N)N)C(=O)N[C@@H](CCCNC(=N)N)C(=O)N[C@@H](CCCNC(=N)N)C(=O)N[C@@H](CCCNC(=N)N)C(=O)N[C@@H](CCC(=O)O)C(=O)N[C@@H](CCCNC(=N)N)C(=O)N[C@@H](Cc1ccc(-c2cccc([N+](=O)[O-])c2)cc1)C(=O)O (Biotin-RRRRRRRRER[X7]-OH) | 60.3% | 50.5% | – | –
